Results taken from ChEMBL document CHEMBL3621107, “Ring fusion strategy for synthesis and lead optimization of sulfur-substituted anthra[1,2-c][1,2,5]thiadiazole-6,11-dione derivatives as promising scaffold of antitumor agents” (Eur J Med Chem, 2015).

Assays:
Format in all cases: functional
HT-29 = experiment: Cytotoxicity against human HT-29 cells assessed as cell growth at 10 uM after 48 hrs by SRB assay relative to control; details: HT-29, 48 h, read-out: Activity
Outline: (§1)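 First-stage NCI-60 screen by the NCI Developmental Therapeutics Program. Each compound was tested once at a single concentration of 10 μM against the 60-cell-line panel. Growth percentage was reported for each cell line.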

TK-10 = experiment: Cytotoxicity against human TK10 cells assessed as cell growth at 10 uM after 48 hrs by SRB assay relative to control; details: TK-10, 48 h, read-out: Activity
Outline: (§2)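 NCI-60 one-dose screen run by NCI DTP: each cell line exposed to a single 10 µM dose, and percentage growth recorded against untreated growth.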

IGROV-1 = experiment: Cytotoxicity against human IGROV1 cells assessed as cell growth at 10 uM after 48 hrs by SRB assay relative to control; details: IGROV-1, 48 h, read-out: Activity; outline: as §1
SNB-75 = experiment: Cytotoxicity against human SNB75 cells assessed as cell growth at 10 uM after 48 hrs by SRB assay relative to control; details: SNB-75, 48 h, read-out: Activity; outline: as §2
LOX IMVI = experiment: Cytotoxicity against human LOXIMVI cells assessed as cell growth at 10 uM after 48 hrs by SRB assay relative to control; details: read-out: Activity; outline: as §1
SF-268 = experiment: Cytotoxicity against human SF268 cells assessed as cell growth at 10 uM after 48 hrs by SRB assay relative to control; details: SF-268, 48 h, read-out: Activity
Outline: (§3)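 First-stage NCI DTP one-dose screen against the 60 human tumour cell line panel. Compounds were tested at a single 10 μM level, and results are given as growth percentage.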

MOLT-4 = experiment: Cytotoxicity against human MOLT4 cells assessed as cell growth at 10 uM after 48 hrs by SRB assay relative to control; details: MOLT-4, 48 h, read-out: Activity; outline: as §3
CAKI-1 = experiment: Cytotoxicity against human Caki1 cells assessed as cell growth at 10 uM after 48 hrs by SRB assay relative to control; details: CAKI-1, 48 h, read-out: Activity; outline: as §1
RXF 393 = experiment: Cytotoxicity against human RXF393 cells assessed as cell growth at 10 uM after 48 hrs by SRB assay relative to control; details: RXF 393, 48 h, read-out: Activity; outline: as §3
HCT-15 = experiment: Cytotoxicity against human HCT15 cells assessed as cell growth at 10 uM after 48 hrs by SRB assay relative to control; details: HCT-15, 48 h, read-out: Activity; outline: as §1
MDA-MB-468 = experiment: Cytotoxicity against human MDA-MB-468 cells assessed as cell growth at 10 uM after 48 hrs by SRB assay relative to control; details: MDA-MB-468, 48 h, read-out: Activity; outline: as §3
786-0 = experiment: Cytotoxicity against human 786-0 cells assessed as cell growth at 10 uM after 48 hrs by SRB assay relative to control; details: 786-0, 48 h, read-out: Activity; outline: as §1
T47D = experiment: Cytotoxicity against human T47D cells assessed as cell growth at 10 uM after 48 hrs by SRB assay relative to control; details: read-out: Activity; outline: as §2
MDA-MB-231 = experiment: Cytotoxicity against human MDA-MB-231 cells assessed as cell growth at 10 uM after 48 hrs by SRB assay relative to control; details: MDA-MB-231, 48 h, read-out: Activity; outline: as §3
OVCAR-5 = experiment: Cytotoxicity against human OVCAR5 cells assessed as cell growth at 10 uM after 48 hrs by SRB assay relative to control; details: OVCAR-5, 48 h, read-out: Activity; outline: as §3
NCI-H460 = experiment: Cytotoxicity against human NCI-H460 cells assessed as cell growth at 10 uM after 48 hrs by SRB assay relative to control; details: NCI-H460, 48 h, read-out: Activity; outline: as §3
COLO 205 = experiment: Cytotoxicity against human COLO205 cells assessed as cell growth at 10 uM after 48 hrs by SRB assay relative to control; details: COLO 205, 48 h, read-out: Activity; outline: as §1
[1] = Cytotoxicity against human Hs578T cells assessed as cell growth at 10 uM after 48 hrs by SRB assay relative to control; details: Hs-578T, read-out: Activity; outline: as §1
ACHN = experiment: Cytotoxicity against human ACHN cells assessed as cell growth at 10 uM after 48 hrs by SRB assay relative to control; details: read-out: Activity; outline: as §1
SK-MEL-5 = experiment: Cytotoxicity against human SK-MEL-5 cells assessed as cell growth at 10 uM after 48 hrs by SRB assay relative to control; details: SK-MEL-5, 48 h, read-out: Activity; outline: as §3
Malme-3M = experiment: Cytotoxicity against human MALME-3M cells assessed as cell growth at 10 uM after 48 hrs by SRB assay relative to control; details: read-out: Activity; outline: as §1
OVCAR-3 = experiment: Cytotoxicity against human OVCAR3 cells assessed as cell growth at 10 uM after 48 hrs by SRB assay relative to control; details: OVCAR-3, 48 h, read-out: Activity; outline: as §3
HL-60(TB) = experiment: Cytotoxicity against human HL-60(TB) cells assessed as cell growth at 10 uM after 48 hrs by SRB assay relative to control; details: HL-60, 48 h, read-out: Activity
Outline: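 NCI Developmental Therapeutics Program 60-cell-line screen, first stage: a single dose of 10 μM against the panel, reported as percentage growth.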

SK-MEL-2 = experiment: Cytotoxicity against human SK-MEL-2 cells assessed as cell growth at 10 uM after 48 hrs by SRB assay relative to control; details: SK-MEL-2, 48 h, read-out: Activity; outline: as §3
UACC-62 = experiment: Cytotoxicity against human UACC62 cells assessed as cell growth at 10 uM after 48 hrs by SRB assay relative to control; details: UACC-62, 48 h, read-out: Activity; outline: as §2
NCI/ADR-RES = experiment: Cytotoxicity against human NCI/ADR-RES cells assessed as cell growth at 10 uM after 48 hrs by SRB assay relative to control; details: read-out: Activity; outline: as §3
[2] = Cytotoxicity against human EKVX cells assessed as cell growth at 10 uM after 48 hrs by SRB assay relative to control; details: read-out: Activity; outline: as §1

## COc1ccc(Sc2cc3c(c4nsnc24)C(=O)c2ccccc2C3=O)cc1
HT-29
  growth at 10 µM: 101%
TK-10
  growth at 10 µM: 136%
IGROV-1
  growth at 10 µM: 103%
SNB-75
  growth at 10 µM: 79%
LOX IMVI
  growth at 10 µM: 90.2%
SF-268
  growth at 10 µM: 94.8%
MOLT-4
  growth at 10 µM: 82.9%
CAKI-1
  growth at 10 µM: 108%
RXF 393
  growth at 10 µM: 109%
HCT-15
  growth at 10 µM: 109%
MDA-MB-468
  growth at 10 µM: 113%
786-0
  growth at 10 µM: 94.9%
T47D
  growth at 10 µM: 89.7%
MDA-MB-231
  growth at 10 µM: 87.6%
OVCAR-5
  growth at 10 µM: 103%
NCI-H460
  growth at 10 µM: 107%
COLO 205
  growth at 10 µM: 112%
[1]
  growth at 10 µM: 96.7%
ACHN
  growth at 10 µM: 102%
SK-MEL-5
  growth at 10 µM: 106%
Malme-3M
  growth at 10 µM: 89.5%
OVCAR-3
  growth at 10 µM: 110%
HL-60(TB)
  growth at 10 µM: 103%
SK-MEL-2
  growth at 10 µM: 99.2%
UACC-62
  growth at 10 µM: 109%
NCI/ADR-RES
  growth at 10 µM: 97.6%
[2]
  growth at 10 µM: 149%

## Cc1ccc(Sc2cc3c(c4nsnc24)C(=O)c2ccccc2C3=O)c(C)c1
HT-29
  growth at 10 µM: 101%
TK-10
  growth at 10 µM: 127%
IGROV-1
  growth at 10 µM: 95%
SNB-75
  growth at 10 µM: 76%
LOX IMVI
  growth at 10 µM: 90.4%
SF-268
  growth at 10 µM: 90.6%
MOLT-4
  growth at 10 µM: 91%
RXF 393
  growth at 10 µM: 106%
HCT-15
  growth at 10 µM: 83%
MDA-MB-468
  growth at 10 µM: 100%
786-0
  growth at 10 µM: 105%
T47D
  growth at 10 µM: 75.4%
MDA-MB-231
  growth at 10 µM: 92.3%
OVCAR-5
  growth at 10 µM: 106%
NCI-H460
  growth at 10 µM: 102%
COLO 205
  growth at 10 µM: 107%
[1]
  growth at 10 µM: 99.1%
ACHN
  growth at 10 µM: 94.2%
SK-MEL-5
  growth at 10 µM: 110%
Malme-3M
  growth at 10 µM: 108%
OVCAR-3
  growth at 10 µM: 105%
HL-60(TB)
  growth at 10 µM: 99.9%
SK-MEL-2
  growth at 10 µM: 98.5%
UACC-62
  growth at 10 µM: 94.5%
NCI/ADR-RES
  growth at 10 µM: 97.8%
[2]
  growth at 10 µM: 109%

## COc1cccc(Sc2cc3c(c4nsnc24)C(=O)c2ccccc2C3=O)c1
HT-29
  growth at 10 µM: 105%
TK-10
  growth at 10 µM: 131%
IGROV-1
  growth at 10 µM: 99.9%
SNB-75
  growth at 10 µM: 81.8%
LOX IMVI
  growth at 10 µM: 71%
SF-268
  growth at 10 µM: 89.8%
MOLT-4
  growth at 10 µM: 35.8%
RXF 393
  growth at 10 µM: 124%
HCT-15
  growth at 10 µM: 71.9%
MDA-MB-468
  growth at 10 µM: 93.5%
786-0
  growth at 10 µM: 103%
T47D
  growth at 10 µM: 69.1%
MDA-MB-231
  growth at 10 µM: 87.1%
OVCAR-5
  growth at 10 µM: 123%
NCI-H460
  growth at 10 µM: 100%
COLO 205
  growth at 10 µM: 110%
[1]
  growth at 10 µM: 93.8%
ACHN
  growth at 10 µM: 98.7%
SK-MEL-5
  growth at 10 µM: 100%
Malme-3M
  growth at 10 µM: 113%
OVCAR-3
  growth at 10 µM: 85.8%
HL-60(TB)
  growth at 10 µM: 84.5%
SK-MEL-2
  growth at 10 µM: 82.6%
UACC-62
  growth at 10 µM: 87.7%
NCI/ADR-RES
  growth at 10 µM: 92.7%
[2]
  growth at 10 µM: 105%

## O=C1c2ccccc2C(=O)c2c1cc(Sc1cccc(Cl)c1)c1nsnc21
HT-29
  growth at 10 µM: 102%
TK-10
  growth at 10 µM: 53.8%
IGROV-1
  growth at 10 µM: -13.5%
SNB-75
  growth at 10 µM: 26.1%
LOX IMVI
  growth at 10 µM: -59.2%
CAKI-1
  growth at 10 µM: -3.69%
RXF 393
  growth at 10 µM: -27.8%
HCT-15
  growth at 10 µM: 18%
MDA-MB-468
  growth at 10 µM: -79.2%
786-0
  growth at 10 µM: -2.06%
T47D
  growth at 10 µM: -42.3%
MDA-MB-231
  growth at 10 µM: -29.1%
OVCAR-5
  growth at 10 µM: 109%
COLO 205
  growth at 10 µM: 106%
ACHN
  growth at 10 µM: -92.5%
SK-MEL-5
  growth at 10 µM: 19%
Malme-3M
  growth at 10 µM: -86.6%
SK-MEL-2
  growth at 10 µM: -53.2%
UACC-62
  growth at 10 µM: -65%
NCI/ADR-RES
  growth at 10 µM: -15.1%
[2]
  growth at 10 µM: 43.6%

## CCOc1cccc(Sc2cc3c(c4nsnc24)C(=O)c2ccccc2C3=O)c1
HT-29
  growth at 10 µM: 106%
TK-10
  growth at 10 µM: 125%
IGROV-1
  growth at 10 µM: 94.7%
SNB-75
  growth at 10 µM: 77.2%
LOX IMVI
  growth at 10 µM: 84.1%
CAKI-1
  growth at 10 µM: 84.2%
RXF 393
  growth at 10 µM: 118%
HCT-15
  growth at 10 µM: 103%
MDA-MB-468
  growth at 10 µM: 108%
786-0
  growth at 10 µM: 100%
T47D
  growth at 10 µM: 86.5%
MDA-MB-231
  growth at 10 µM: 101%
OVCAR-5
  growth at 10 µM: 117%
COLO 205
  growth at 10 µM: 106%
ACHN
  growth at 10 µM: 103%
SK-MEL-5
  growth at 10 µM: 107%
Malme-3M
  growth at 10 µM: 109%
SK-MEL-2
  growth at 10 µM: 103%
UACC-62
  growth at 10 µM: 109%
NCI/ADR-RES
  growth at 10 µM: 102%
[2]
  growth at 10 µM: 102%
